The source made the active and inactive calls. The calls are words filed in the database; no cut-off is given here.
How the values were obtained:
[1] = biological target: T1, Endoplasmic reticulum aminopeptidase 2 (Homo sapiens, UniProt Q6P179); test: Inhibition of recombinant ERAP2 (unknown origin) expressed in baculovirus-infected Hi5 insect cells assessed as L-Arginyl-7-amido-4-methyl coumarin hydrolysis to 7-amido-4-methyl coumarin after 5 to 10 mins by fluorescence assay
[2] = biological target: Endoplasmic reticulum aminopeptidase 1 (Homo sapiens) (UniProt Q9NZ08); test: Inhibition of recombinant ERAP1 (unknown origin) expressed in baculovirus-infected Hi5 insect cells assessed as L-Leucine-7-amido-4-methyl coumarin hydrolysis to 7-amido-4-methyl coumarin at 50 uM after 5 to 10 mins by fluorescence assay
How it was run: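 ERAP1 was made as a recombinant protein in Hi5 insect cells infected with recombinant baculovirus and affinity-purified to homogeneity. Activity was followed as the kinetics of hydrolysis of the fluorogenic substrate L-AMC. Inhibitor was titrated at increasing amounts, and single-point inhibition was checked at 50 μM.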

[3] = biological target: T2, Leucyl-cystinyl aminopeptidase (Homo sapiens, UniProt Q9UIQ6); test: Inhibition of human recombinant IRAP expressed in HeLa cells assessed as L-Leucine-7-amido-4-methyl coumarin hydrolysis to 7-amido-4-methyl coumarin after 5 to 10 mins by fluorescence assay; assay type: cell-based
[4] = biological target: T1, Endoplasmic reticulum aminopeptidase 2; test: Inhibition of recombinant ERAP2 (unknown origin) expressed in baculovirus-infected Hi5 insect cells assessed as L-Arginyl-7-amido-4-methyl coumarin hydrolysis to 7-amido-4-methyl coumarin at 50 to 100 uM after 5 to 10 mins by fluorescence assay relative to control
How it was run: (§1)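 ERAP2 was made as a recombinant protein in baculovirus-infected Hi5 insect cells and purified by affinity chromatography. Activity was monitored fluorogenically as the rate of R-AMC hydrolysis. Inhibitor was titrated, and inhibition was also examined at 50 μM and across 50–100 μM.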

[5] = biological target: T2, Leucyl-cystinyl aminopeptidase; test: Inhibition of human recombinant IRAP expressed in HeLa cells assessed as L-Leucine-7-amido-4-methyl coumarin hydrolysis to 7-amido-4-methyl coumarin at 50 to 100 uM after 5 to 10 mins by fluorescence assay relative to control; assay type: cell-based
[6] = biological target: T1, Endoplasmic reticulum aminopeptidase 2; test: Inhibition of recombinant ERAP2 (unknown origin) expressed in baculovirus-infected Hi5 insect cells assessed as L-Arginyl-7-amido-4-methyl coumarin hydrolysis to 7-amido-4-methyl coumarin at 50 uM after 5 to 10 mins by fluorescence assay; how it was run: as §1

T1 sequence (Q6P179 whole entry): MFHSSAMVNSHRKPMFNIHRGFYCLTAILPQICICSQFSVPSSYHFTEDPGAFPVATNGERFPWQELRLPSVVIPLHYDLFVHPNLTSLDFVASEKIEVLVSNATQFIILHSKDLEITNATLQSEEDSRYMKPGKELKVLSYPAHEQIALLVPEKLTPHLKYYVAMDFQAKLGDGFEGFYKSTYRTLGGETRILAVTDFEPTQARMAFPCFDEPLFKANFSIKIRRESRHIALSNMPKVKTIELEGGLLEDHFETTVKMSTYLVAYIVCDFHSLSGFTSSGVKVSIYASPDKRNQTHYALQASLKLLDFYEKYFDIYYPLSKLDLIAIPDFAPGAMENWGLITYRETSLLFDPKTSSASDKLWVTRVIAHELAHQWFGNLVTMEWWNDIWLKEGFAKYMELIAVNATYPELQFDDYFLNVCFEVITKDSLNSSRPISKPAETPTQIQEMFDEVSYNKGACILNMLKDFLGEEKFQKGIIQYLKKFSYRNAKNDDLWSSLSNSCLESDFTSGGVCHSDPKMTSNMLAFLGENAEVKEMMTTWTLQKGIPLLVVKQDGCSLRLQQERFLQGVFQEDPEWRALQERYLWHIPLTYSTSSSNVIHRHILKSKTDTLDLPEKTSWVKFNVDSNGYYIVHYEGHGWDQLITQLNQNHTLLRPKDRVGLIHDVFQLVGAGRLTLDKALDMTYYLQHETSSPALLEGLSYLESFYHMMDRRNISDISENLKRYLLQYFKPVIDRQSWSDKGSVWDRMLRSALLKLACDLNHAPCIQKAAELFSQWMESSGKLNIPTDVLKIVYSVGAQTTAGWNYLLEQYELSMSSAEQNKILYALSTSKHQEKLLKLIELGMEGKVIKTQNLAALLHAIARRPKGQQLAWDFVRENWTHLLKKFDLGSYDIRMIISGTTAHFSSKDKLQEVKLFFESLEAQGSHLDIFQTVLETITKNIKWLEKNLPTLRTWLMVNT
T2 sequence (Q9UIQ6 whole entry): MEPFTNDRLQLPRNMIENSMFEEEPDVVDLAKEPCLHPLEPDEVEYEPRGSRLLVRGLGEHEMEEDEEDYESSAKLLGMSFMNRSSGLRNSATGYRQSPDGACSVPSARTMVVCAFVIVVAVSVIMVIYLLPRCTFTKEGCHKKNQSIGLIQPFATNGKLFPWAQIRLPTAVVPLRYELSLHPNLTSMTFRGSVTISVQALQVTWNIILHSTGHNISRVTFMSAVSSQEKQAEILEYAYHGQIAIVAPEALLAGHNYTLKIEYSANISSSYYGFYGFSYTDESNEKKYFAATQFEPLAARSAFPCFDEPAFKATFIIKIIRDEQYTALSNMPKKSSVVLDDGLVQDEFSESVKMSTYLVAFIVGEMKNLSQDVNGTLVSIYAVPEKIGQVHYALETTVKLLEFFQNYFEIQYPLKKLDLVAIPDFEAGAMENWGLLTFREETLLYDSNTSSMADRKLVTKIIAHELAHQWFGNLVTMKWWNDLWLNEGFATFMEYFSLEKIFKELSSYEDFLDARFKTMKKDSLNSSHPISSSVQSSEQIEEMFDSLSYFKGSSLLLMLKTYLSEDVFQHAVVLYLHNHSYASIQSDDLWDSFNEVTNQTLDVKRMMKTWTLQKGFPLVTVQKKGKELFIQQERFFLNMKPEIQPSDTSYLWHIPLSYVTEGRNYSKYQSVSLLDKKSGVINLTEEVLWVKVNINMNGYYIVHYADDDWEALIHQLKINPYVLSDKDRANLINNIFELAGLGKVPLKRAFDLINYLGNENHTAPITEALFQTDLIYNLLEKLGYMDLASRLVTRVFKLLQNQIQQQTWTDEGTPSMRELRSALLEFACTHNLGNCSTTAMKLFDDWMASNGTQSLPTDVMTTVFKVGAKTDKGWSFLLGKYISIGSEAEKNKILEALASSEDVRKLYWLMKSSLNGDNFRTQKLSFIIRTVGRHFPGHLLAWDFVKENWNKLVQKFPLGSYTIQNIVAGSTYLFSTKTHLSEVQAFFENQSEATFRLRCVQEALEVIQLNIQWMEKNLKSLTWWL
Sequence of Endoplasmic reticulum aminopeptidase 1 (Homo sapiens) (Q9NZ08 whole entry): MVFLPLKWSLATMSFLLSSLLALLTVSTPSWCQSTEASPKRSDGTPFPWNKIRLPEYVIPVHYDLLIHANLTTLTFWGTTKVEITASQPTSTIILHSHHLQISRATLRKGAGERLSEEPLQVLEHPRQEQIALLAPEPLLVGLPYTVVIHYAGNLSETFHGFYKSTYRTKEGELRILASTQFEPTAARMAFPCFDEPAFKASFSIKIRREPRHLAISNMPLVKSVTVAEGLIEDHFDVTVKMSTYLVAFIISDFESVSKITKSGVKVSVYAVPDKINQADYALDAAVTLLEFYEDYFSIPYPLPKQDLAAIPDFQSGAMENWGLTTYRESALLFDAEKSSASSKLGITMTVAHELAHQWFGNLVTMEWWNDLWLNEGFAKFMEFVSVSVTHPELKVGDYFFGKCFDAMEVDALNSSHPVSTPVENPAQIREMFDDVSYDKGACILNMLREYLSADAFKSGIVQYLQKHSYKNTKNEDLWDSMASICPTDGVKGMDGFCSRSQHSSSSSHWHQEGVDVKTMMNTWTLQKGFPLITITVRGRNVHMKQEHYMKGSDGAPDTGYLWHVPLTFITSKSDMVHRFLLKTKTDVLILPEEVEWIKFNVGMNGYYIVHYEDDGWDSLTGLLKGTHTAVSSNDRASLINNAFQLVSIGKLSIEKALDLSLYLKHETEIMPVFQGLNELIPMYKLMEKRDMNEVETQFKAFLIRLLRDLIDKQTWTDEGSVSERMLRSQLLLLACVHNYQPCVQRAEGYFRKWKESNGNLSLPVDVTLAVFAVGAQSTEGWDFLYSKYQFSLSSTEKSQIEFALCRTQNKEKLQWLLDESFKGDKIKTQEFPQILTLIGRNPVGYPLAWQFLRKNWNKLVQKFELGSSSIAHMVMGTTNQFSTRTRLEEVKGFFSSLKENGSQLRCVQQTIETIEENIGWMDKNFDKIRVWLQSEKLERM

Nc1ccc(C(=O)O)cc1NC(=O)[C@@H](N)CCc1ccccc1
IC50 [1]: > 100 µM | inhibition [2]: inactive | IC50 [3]: > 100 µM | inhibition [4]: < 20% | inhibition [5]: < 20%

COC(=O)[C@H](C)NC(=O)c1ccc(N)c(NC(=O)[C@@H](N)CCc2ccccc2)c1
inhibition [6]: inactive | inhibition [2]: inactive

COC(=O)[C@@H](NC(=O)c1ccc(N)c(NC(=O)[C@@H](N)CCc2ccccc2)c1)[C@@H](C)O
inhibition [6]: inactive | inhibition [2]: inactive

CC(C)[C@H](NC(=O)c1ccc(N)c(NC(=O)[C@@H](N)CCc2ccccc2)c1)C(=O)O
inhibition [6]: inactive | inhibition [2]: inactive | IC50 [3]: > 100 µM | inhibition [5]: < 20%

COC(=O)[C@H](CCCNC(=N)N)NC(=O)c1ccc(N)c(NC(=O)[C@@H](N)CCc2ccccc2)c1
inhibition [6]: inactive | inhibition [2]: inactive

COC(=O)c1ccc(N)c(NC(=O)[C@@H](N)CCc2ccccc2)c1
IC50 [1]: > 100 µM | inhibition [2]: inactive | inhibition [4]: < 20%

COC(=O)[C@H](Cc1ccc(O)cc1)NC(=O)c1ccc(N)c(NC(=O)[C@@H](N)CCc2ccccc2)c1
IC50 [1]: > 100 µM | inhibition [4]: < 20%

Nc1ccc(C(=O)N[C@@H](Cc2c[nH]c3ccccc23)C(=O)OCc2ccccc2)cc1NC(=O)[C@@H](N)CCc1ccccc1
inhibition [2]: inactive

Source: ChEMBL document CHEMBL2417496, “Novel selective inhibitors of aminopeptidases that generate antigenic peptides” (Bioorg Med Chem Lett, 2013)
